How the values were obtained:
Integrin alpha-4/beta-1 [1] = biological target: T1, Integrin alpha-4/beta-1 (Homo sapiens, UniProt P05556+P13612); assay: Inhibition of europium labeled human VCAM1/Fc chimera binding to human VLA-4 alpha-4-beta-1 expressed in Chinese hamster 4B4 cells by fluorimetric assay; type: cell-based
Integrin alpha-4/beta-1 [2] = biological target: T1, Integrin alpha-4/beta-1; assay: Inhibition of europium labeled human VCAM1/Fc chimera binding to human VLA-4 alpha-4-beta-1 expressed in Chinese hamster 4B4 cells in presence of 3% HSA by fluorimetric assay; type: cell-based
Procedure, shortened: (§1)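 CHO-K1 4B4 cells transfected with human α4 and β1, plated at 3 × 10⁵ cells/mL and cultured 2 days, washed with HEPES pH 7.5 buffer containing Ca, Mg, Mn. Compound plus Eu-labeled human VCAM-1/Fc (final 1 nM), with or without human serum albumin, 60 min at room temperature; washed, Eu time-resolved fluorescence read; duplicates.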

[3] = Drug level in BALB/c mouse serum at 10 mg/kg, po after 15 mins; type: ADME, organism-based; design: dose 10 mg/kg, route oral; conditions: read-out: Drug uptake
Procedure, shortened: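 Serum (final 0.01-10%) assayed in the VLA-4/VCAM-1 binding assay, and concentration estimated from a calibration curve of compound spiked into untreated mouse serum.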

Integrin alpha-4/beta-1 [4] = biological target: T1, Integrin alpha-4/beta-1; assay: Inhibition of europium labeled human VCAM1/Fc chimera binding to human VLA-4 alpha-4-beta-1 expressed in Chinese hamster 4B4 cells at 2 uM in presence of 3% HSA by fluorimetric assay; type: cell-based; procedure, shortened: as §1
Integrin alpha-4/beta-1 [5] = biological target: T1, Integrin alpha-4/beta-1; assay: Inhibition of europium labeled human VCAM1/Fc chimera binding to human VLA-4 alpha-4-beta-1 expressed in Chinese hamster 4B4 cells at 2 uM by fluorimetric assay; type: cell-based; procedure, shortened: as §1
[6] = Volume of distribution at steady state in Sprague-Dawley rat at 1 mg/kg, iv; type: ADME, organism-based; design: dose 1 mg/kg, route intravenous; conditions: in vivo, read-out: Vdss
Procedure, shortened: (§2)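 Male Sprague-Dawley rats (7 weeks), fasted 18 h, four per group. 1 mg/kg oral in 0.5% MC or iv in saline, each with 3 equiv NaOH. Plasma drawn at 0.08 (iv) or 0.25 (po), 0.5, 1, 2 and 6 h; LC/MS/MS quantitation, noncompartmental parameters.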

[7] = Clearance in Sprague-Dawley rat at 1 mg/kg, iv; type: ADME, organism-based; design: dose 1 mg/kg, route intravenous; conditions: in vivo; procedure, shortened: as §2
[8] = Half life in Sprague-Dawley rat at 1 mg/kg, iv; type: ADME, organism-based; design: dose 1 mg/kg, route intravenous; conditions: in vivo; procedure, shortened: as §2
Mus musculus = assay: Antiinflammatory activity in Ascaris suum antigen-induced BALB/c AnNCrj mouse asthma model assessed as inhibition of eosinophil infiltration in BAL fluid at 5 mg.kg, po bid administered 15 mins before and 8, 24 and 32 hrs after antigen challenge measured 48 hrs after antigen challenge; type: functional
Procedure, shortened: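 Female BALB/c AnNCrj mice given cyclophosphamide 150 mg/kg po (day 0), sensitized ip with Ascaris suum extract plus alum on days 2 and 14, challenged intratracheally day 22. Compound in 0.5% MC/0.03% Tween 80 po 15 min before and 8, 24, 32 h after challenge; BAL at 48 h, eosinophils from total count times Wright-stained differential.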

Integrin alpha-4/beta-1 [9] = biological target: T1, Integrin alpha-4/beta-1; assay: Inhibition of europium labeled human VCAM1/Fc chimera binding to human VLA-4 alpha-4-beta-1 expressed in Chinese hamster 4B4 cells at 1.7 uM in presence of 3% HSA by fluorimetric assay; type: cell-based; procedure, shortened: as §1

T1 sequence (P05556 whole entry): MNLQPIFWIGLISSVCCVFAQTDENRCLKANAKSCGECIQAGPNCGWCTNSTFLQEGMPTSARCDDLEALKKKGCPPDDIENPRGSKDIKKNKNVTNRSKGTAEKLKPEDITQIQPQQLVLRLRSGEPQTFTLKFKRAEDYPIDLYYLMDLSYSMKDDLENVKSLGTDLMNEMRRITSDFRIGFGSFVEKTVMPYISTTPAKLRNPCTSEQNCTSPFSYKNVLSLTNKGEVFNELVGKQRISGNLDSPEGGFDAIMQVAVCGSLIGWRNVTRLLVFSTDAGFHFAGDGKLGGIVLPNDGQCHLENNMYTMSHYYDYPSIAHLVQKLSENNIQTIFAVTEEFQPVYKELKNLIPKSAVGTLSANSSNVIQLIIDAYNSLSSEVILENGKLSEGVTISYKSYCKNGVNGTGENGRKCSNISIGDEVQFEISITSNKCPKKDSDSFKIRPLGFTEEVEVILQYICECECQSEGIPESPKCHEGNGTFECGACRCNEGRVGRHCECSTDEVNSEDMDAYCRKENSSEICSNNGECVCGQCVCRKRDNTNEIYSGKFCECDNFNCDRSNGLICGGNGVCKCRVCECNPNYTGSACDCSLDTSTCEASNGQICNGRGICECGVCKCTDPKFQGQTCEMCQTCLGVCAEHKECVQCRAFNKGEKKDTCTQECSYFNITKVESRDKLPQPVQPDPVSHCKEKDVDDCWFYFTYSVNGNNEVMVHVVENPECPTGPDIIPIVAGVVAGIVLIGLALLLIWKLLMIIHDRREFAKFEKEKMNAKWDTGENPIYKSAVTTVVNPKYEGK
T1 sequence (P13612 whole entry): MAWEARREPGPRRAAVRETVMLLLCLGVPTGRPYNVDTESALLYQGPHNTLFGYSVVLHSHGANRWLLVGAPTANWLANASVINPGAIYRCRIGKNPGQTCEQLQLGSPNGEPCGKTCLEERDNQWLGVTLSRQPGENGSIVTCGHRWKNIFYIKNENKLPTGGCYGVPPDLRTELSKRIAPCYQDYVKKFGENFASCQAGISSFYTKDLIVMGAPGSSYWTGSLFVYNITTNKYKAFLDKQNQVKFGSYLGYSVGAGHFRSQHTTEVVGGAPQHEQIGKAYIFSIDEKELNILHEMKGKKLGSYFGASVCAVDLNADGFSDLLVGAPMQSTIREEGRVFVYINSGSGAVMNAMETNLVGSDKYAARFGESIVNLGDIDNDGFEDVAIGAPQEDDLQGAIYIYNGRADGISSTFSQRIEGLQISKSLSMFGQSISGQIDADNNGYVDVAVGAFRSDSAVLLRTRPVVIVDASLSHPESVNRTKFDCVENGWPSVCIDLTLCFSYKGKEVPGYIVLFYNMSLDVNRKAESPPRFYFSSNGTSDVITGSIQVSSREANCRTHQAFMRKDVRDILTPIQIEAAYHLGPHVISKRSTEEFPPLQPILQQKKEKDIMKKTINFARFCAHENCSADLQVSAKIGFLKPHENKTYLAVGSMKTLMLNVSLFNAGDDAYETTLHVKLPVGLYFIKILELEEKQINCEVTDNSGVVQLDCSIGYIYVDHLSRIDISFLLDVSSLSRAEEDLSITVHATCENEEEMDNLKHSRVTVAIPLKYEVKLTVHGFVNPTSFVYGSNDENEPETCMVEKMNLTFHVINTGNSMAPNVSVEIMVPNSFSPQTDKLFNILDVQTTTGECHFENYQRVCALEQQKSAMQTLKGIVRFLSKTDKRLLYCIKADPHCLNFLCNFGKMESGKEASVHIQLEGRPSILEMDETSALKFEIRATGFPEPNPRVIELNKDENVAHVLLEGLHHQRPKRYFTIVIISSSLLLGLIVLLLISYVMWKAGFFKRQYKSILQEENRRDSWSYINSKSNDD

SMILES | IC50 (Integrin alpha-4/beta-1 [1]) | IC50 (Integrin alpha-4/beta-1 [2]) | concentration at 0.25 h [3] | further results
O=C(Nc1ccc(CC(=O)N2C[C@@H](F)C[C@H]2CO[C@H]2CC[C@H](C(=O)O)CC2)cc1Cl)c1nccc2ccccc12 | 14 nM | 418 nM | – | –
Cc1ccc(F)cc1Nc1nc2ccc(CC(=O)N3C[C@@H](F)C[C@H]3CO[C@H]3CC[C@H](C(=O)O)CC3)c(F)c2o1 | 2.8 nM | 439 nM | 912 ng/mL | –
O=C(Nc1cc(F)c(CC(=O)N2C[C@@H](F)C[C@H]2CO[C@H]2CC[C@H](C(=O)O)CC2)cc1Cl)N1CCc2ccccc21 | 2.7 nM | 171 nM | 2960 ng/mL | –
Cn1cc(C(=O)Nc2cc(Cl)c(CC(=O)N3C[C@@H](F)C[C@H]3CO[C@H]3CC[C@H](C(=O)O)CC3)cc2Cl)c2ccccc21 | 5.5 nM | 241 nM | 1880 ng/mL | –
O=C(Nc1ccc(CC(=O)N2C[C@@H](F)C[C@H]2CO[C@H]2CC[C@H](C(=O)O)CC2)cc1Cl)c1nsc2ccccc12 | 2.7 nM | 196 nM | 2150 ng/mL | –
Cc1ccc(F)cc1Nc1nc2ccc(CC(=O)N3C[C@@H](F)C[C@H]3CO[C@H]3CC[C@H](C(=O)O)CC3)cc2o1 | 4.4 nM | 131 nM | 448 ng/mL | –
Cc1cc(F)ccc1Nc1nc2ccc(CC(=O)N3C[C@@H](F)C[C@H]3CO[C@H]3CC[C@H](C(=O)O)CC3)c(F)c2o1 | 12 nM | 1680 nM | – | –
O=C(Nc1cc(F)c(CC(=O)N2C[C@@H](F)C[C@H]2CO[C@H]2CC[C@H](C(=O)O)CC2)cc1Cl)c1nccc2ccccc12 | 32 nM | 1670 nM | – | –
Cc1ccccc1Cc1nc2ccc(CC(=O)N3C[C@@H](F)C[C@H]3CO[C@H]3CC[C@H](C(=O)O)CC3)cc2o1 | – | – | – | inhibition (Integrin alpha-4/beta-1 [4]): 7%; inhibition (Integrin alpha-4/beta-1 [5]): 33%
Cn1cc(C(=O)Nc2ccc(CC(=O)N3C[C@@H](F)C[C@H]3CO[C@H]3CC[C@H](C(=O)O)CC3)cc2Cl)c2ccccc21 | 2.6 nM | 92 nM | 5160 ng/mL | Vd [6]: 0.139 L/kg; clearance [7]: 5 mL/min/kg; half-life [8]: 42 min; inhibition (INH) (Mus musculus): 13%
Cn1cc(C(=O)Nc2cc(F)c(CC(=O)N3C[C@@H](O)C[C@H]3CO[C@H]3CC[C@H](C(=O)O)CC3)cc2Cl)c2ccccc21 | 6.4 nM | 45 nM | 452 ng/mL | –
Cn1cc(C(=O)Nc2cc(F)c(CC(=O)N3CCC[C@H]3CO[C@H]3CC[C@H](C(=O)O)CC3)cc2Cl)c2ccccc21 | 12 nM | 370 nM | – | –
Cc1cccc2oc(Nc3ccc(CC(=O)N4C[C@@H](F)C[C@H]4CO[C@H]4CC[C@H](C(=O)O)CC4)cc3Cl)nc12 | 12 nM | 290 nM | – | –
O=C(Nc1ccc(CC(=O)N2C[C@@H](F)C[C@H]2CO[C@H]2CC[C@H](C(=O)O)CC2)cc1Cl)N1CCc2ccccc21 | 1.9 nM | 83 nM | 1100 ng/mL | –
CCn1cc(C(=O)Nc2ccc(CC(=O)N3C[C@@H](F)C[C@H]3CO[C@H]3CC[C@H](C(=O)O)CC3)cc2Cl)c2ccccc21 | 204 nM | – | – | inhibition (Integrin alpha-4/beta-1 [9]): 21%

Reference: ChEMBL document CHEMBL1154693, “Discovery of trans-4-[1-[[2,5-Dichloro-4-(1-methyl-3-indolylcarboxamido)phenyl]acetyl]-(4S)-methoxy-(2S)-pyrrolidinylmethoxy]cyclohexanecarboxylic acid: an orally active, selective very late antigen-4 antagonist” (J Med Chem, 2009)
